# Bioassay records: PubChem BioAssay, The Scripps Research Institute Molecular Screening Center
# This is a sample that favours compounds with a hit; in the whole collection about 1.8% have one here.
# STAT1 inh = inhibitors of IFN-gamma induced STAT1 signaling; NIH 3T3 STAT1-luciferase reporter, luminescence; inhibition, % at 5.5 µM; 200,000 compounds, 0.35% hits; AID 920;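 active means inhibition above a set limit, the mean inhibition across all tested compounds plus 3 SD, cut at about 34% in these data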;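 further: 0% = IFN-gamma with DMSO and 100% = IFN-gamma with 300 µM nifuroxazide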
# STAT3 inh = reduces IL-6 driven STAT3 reporter signal; U3A cells, IL-6 STAT3-luciferase reporter, luminescence; host cell line lacks STAT1; inhibition, % at 5.5 µM; 190,000 compounds, 0.89% hits;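 active means inhibition above the mean inhibition across all screened compounds plus 3 SD, cut at about 44% in these data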;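 further: 0% = DMSO only wells and 100% = 100 µM nifuroxazide control wells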
# PERK inh = human PERK inhibition, primary cell-based screen. Q9NZJ5. CHO PERK-DD fusion, SEAP luminescence translation reporter. AID 1416. inhibition, % at 5.6 µM. 220,000 compounds, 0.17% hits;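 active means inhibition above the mean inhibition of all tested compounds plus 3 SD, set separately per screening campaign, cut at about 2.9% in these data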;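 further: PERK kinase domain activated by AP20187 dimerizer at 100 nM; 0% = DMSO with dimerizer and 100% = rapamycin at 8.4 µM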
# Target sequence (Q9NZJ5 whole entry, looked up, the tested form may be a part): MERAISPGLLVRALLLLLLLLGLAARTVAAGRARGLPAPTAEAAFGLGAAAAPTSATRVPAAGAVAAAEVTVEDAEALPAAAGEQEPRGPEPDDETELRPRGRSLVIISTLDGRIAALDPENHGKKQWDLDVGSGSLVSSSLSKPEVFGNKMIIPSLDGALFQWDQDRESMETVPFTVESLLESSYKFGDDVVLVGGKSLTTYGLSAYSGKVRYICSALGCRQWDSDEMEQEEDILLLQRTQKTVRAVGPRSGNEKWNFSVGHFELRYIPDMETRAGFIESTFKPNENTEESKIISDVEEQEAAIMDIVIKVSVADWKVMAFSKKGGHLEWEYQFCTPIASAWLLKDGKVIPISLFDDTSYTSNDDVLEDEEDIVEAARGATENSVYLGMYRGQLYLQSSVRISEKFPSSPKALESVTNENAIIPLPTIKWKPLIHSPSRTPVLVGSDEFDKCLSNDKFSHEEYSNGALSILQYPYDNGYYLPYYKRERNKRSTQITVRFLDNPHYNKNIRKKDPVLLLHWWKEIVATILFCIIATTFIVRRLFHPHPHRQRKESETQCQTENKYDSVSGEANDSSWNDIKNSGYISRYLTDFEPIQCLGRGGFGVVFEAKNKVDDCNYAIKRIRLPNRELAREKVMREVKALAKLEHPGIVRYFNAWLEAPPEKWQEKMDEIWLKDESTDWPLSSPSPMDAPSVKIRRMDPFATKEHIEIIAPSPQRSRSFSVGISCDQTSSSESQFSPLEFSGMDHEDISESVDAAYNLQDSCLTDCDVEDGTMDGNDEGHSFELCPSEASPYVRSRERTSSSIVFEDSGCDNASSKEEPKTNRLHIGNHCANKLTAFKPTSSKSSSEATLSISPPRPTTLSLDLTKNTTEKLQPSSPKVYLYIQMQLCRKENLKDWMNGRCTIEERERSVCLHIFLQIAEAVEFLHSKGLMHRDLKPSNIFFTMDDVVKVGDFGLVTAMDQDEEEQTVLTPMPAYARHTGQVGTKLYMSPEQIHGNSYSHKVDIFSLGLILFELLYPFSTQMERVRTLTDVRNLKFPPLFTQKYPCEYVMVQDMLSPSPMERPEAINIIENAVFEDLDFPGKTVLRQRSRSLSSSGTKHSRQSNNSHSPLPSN
# STAT3 act-1 = activators of IL-6 induced STAT3 signaling. U3A cells, IL-6 STAT3-luciferase reporter, luminescence; 100% = signal with IL-6 EC80 alone. activation (% of control), % at 5.6 µM. 190,000 compounds, 0.91% hits. AID 871;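 active means activation above the screen-wide mean of compound activation plus 3 SD, cut at about 130% in these data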;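 further: 0% = background luminescence of wells with medium and substrate only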
#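 System – human U3A cells carrying STAT3-luciferase construct · Probe or stimulus – Interleukin-6, 33 ng/mL · Schedule – compound 1 h, then IL-6 6 h at 37 °C · Signal – luminescence from STAT3-driven luciferase reporter · Evaluation – percent of IL-6-only median luminescence · Benchmarks – IL-6-only high control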
# STAT3 act-2 = STAT3 activation, confirmation assay | shares compounds with STAT3 act-1 | 1,200 compounds, 64% hits | U3A STAT3-luciferase reporter, IL-6 potentiation, luminescence; U3A cells lack STAT1; 100 means same as IL-6 alone | AID 1267 | potentiation (% of control), % at 5.7 µM;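 active means percent activation of the STAT3 luciferase reporter above a set limit taken from the earlier primary screen, cut at about 130% in these data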;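 further: 0% = background signal of medium plus substrate and 100% = median of IL-6 with DMSO wells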
# NFkB act STAT3ct = NF-kappaB activation in STAT3 activator counter-screen; AID 1309; human cells, NF-kappaB reporter activation; activation (% of control), % at 5.7 µM; shares compounds with STAT3 act-1; 1,200 compounds, 11% hits; in the data active means activation above about 120%;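 further: reporter induced by TNF-alpha stimulation; 100% = median of stimulated DMSO wells and 0% = no signal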
# STAT1 act STAT3c = activates STAT1, counter-screen to STAT3 activators | shares compounds with STAT3 act-1 | NIH 3T3 STAT1-luciferase reporter, IFN-gamma, luminescence | activation (% of control), % at 5.7 µM | 1,200 compounds, 13% hits;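 active means activation above the solvent-only control well mean plus 3 SD, set per screening run, cut at about 120% in these data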;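 further: 100% = IFN-gamma with DMSO median signal so 100% means no change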
# Starred values were filed as active, the others as inactive; i = inactive; x = no result shown; + = active, no number.
SMILES,STAT1 inh,STAT3 inh,PERK inh,STAT3 act-1,STAT3 act-2,NFkB act STAT3ct,STAT1 act STAT3c
O=C(CSc1nc2c([nH]c3ccccc32)c(=O)n1-c1ccc(F)cc1)NCc1ccco1,14.0,-40.0,-0.6,142.1*,118.8,94.0,87.2
COc1cc(/C=C/c2nc3ccccc3s2)cc(OC)c1O,-14.7,18.8,-0.3,90.5,x,x,x
Cc1ccc(O)c(-c2cc(-c3ccccc3F)[nH]n2)c1,-9.7,-65.2,0.5,160.3*,147.7*,116.8,111.4
O=c1[nH]c(=O)n(-c2ccccc2)c2c1C(C(F)(F)F)(C(F)(F)F)N=C(CCC1CCCCC1)N2,4.0,3.0,-1.1,95.5,x,x,x
Nn1cnnc1N/N=C\c1ccc(-c2ccccc2[N+](=O)[O-])o1,-20.5,-49.6,0.2,146.8*,104.8,103.5,101.2
Cn1cnc([N+](=O)[O-])c1Oc1ccc2ccccc2c1,0.4,-50.4,-0.3,138.8*,133.1*,114.2,120.0
O=C(COc1ccccc1[N+](=O)[O-])Nc1cccnc1,-25.1,18.8,-0.1,90.0,x,x,x
CCCCCOP(=O)(OCCCCC)C1(NS(=O)(=O)c2ccccc2)C=CC(=O)c2ccccc21 (stereo not given),-8.3,-45.5,0.1,136.9*,120.0,107.7,103.9
C/C(=C\C(=S)Nc1ccccc1)Nc1ccc2ccccc2c1,-6.3,-21.1,-0.1,121.8,x,x,x
Cc1nc2ccccn2c1-c1csc(Nc2cccc(O)c2)n1,13.4,31.1,-0.2,76.8,x,x,x
COc1cccc(CN2CCN(Cc3cc4ccccc4[nH]3)CC2CCO)c1 (stereo not given),x,x,-1.6,x,x,x,x
Cc1ccc(-n2c(N)c(-c3nc4ccccc4n3C)sc2=S)cc1,-2.4,-94.5,0.5,182.8*,176.4*,109.0,116.7
Cc1ccccc1N1C(=O)CC1(C#N)c1ccc(OCc2ccccc2)cc1 (stereo not given),-10.4,-10.8,0.7,111.5,x,x,x
CC1(NC(=O)C2CCCCC2)CCS(=O)(=O)C1 (stereo not given),-5.1,0.7,0.1,103.4,x,x,x
CCC1=Nc2ccccc2NC2=C1C(=O)CCC2,-23.0,-76.6,-1.4,165.6*,159.9*,119.4,122.6*
O=C(Nc1cccc2ccccc12)c1ccc(OC(=S)N2CCOCC2)cc1,-0.3,-17.2,-0.1,118.0,x,x,x
Cc1cnc(NC(=O)CC2CCCC2)s1,-32.2,4.9,0.3,99.0,x,x,x
COc1cc(/C=C2\SC(=Nc3ccc(N4CCOCC4)cc3)N(C)C2=O)ccc1OC(C)C(=O)O (stereo not given),-2.2,-5.0,-0.8,104.9,x,x,x
CCCCCCC(=O)Nc1nc(C)c(-c2csc(Nc3ccc(Cl)cc3)n2)s1,20.2,-34.6,-0.8,136.0*,126.1,108.1,93.6
O=C(Nc1nccs1)C1Cc2ccccc2CN1S(=O)(=O)c1ccc(F)cc1 (stereo not given),-25.4,-43.8,-0.1,138.3*,127.6,126.1*,148.3*
CCOc1ccc(Nc2nc(C)cc(C)c2C#N)cc1,2.1,-44.7,0.5,140.4*,125.7,102.2,104.2
CCOc1ccc(CN2CCN(Cc3cc4ccccc4[nH]3)CC2CCO)cc1 (stereo not given),14.5,-42.2,0.3,143.1*,191.2*,112.5,108.9
O=C(COc1cccc2c1CCN(Cc1ccc(Br)cc1)C2=O)NCc1ccco1,1.9,-4.3,-0.5,102.3,x,x,x
CCOC(=O)c1cc(NC(=O)Nc2ccccn2)c(C)nc1C,-12.3,20.0,0.1,84.9,x,x,x
COc1ccc(Nc2nc(C)cc(C)c2C#N)cc1,-0.1,-44.0,-0.1,137.2*,149.9*,106.8,112.5
SMILES,STAT1 inh,STAT3 inh,PERK inh,STAT3 act-1,STAT3 act-2,NFkB act STAT3ct,STAT1 act STAT3c
O=C(O)CC/C(=C\c1cc([N+](=O)[O-])ccc1Cl)c1nc2ccccc2s1,14.9,-46.1,1.4,141.6*,146.8*,103.2,91.9
NCCc1nc(-c2ccccc2)cs1,-6.8,10.2,-0.5,95.8,x,x,x
CCN(CC)CCCC(C)NC(=O)c1cccc(S(=O)(=O)N2CCc3ccccc32)c1 (stereo not given),-0.5,-42.9,0.3,139.7*,147.6*,101.9,100.1
Cc1cccc(NS(=O)(=O)c2cc(C(=O)OCC(=O)Nc3cc(C)on3)ccc2C)c1,-1.9,-47.4,0.3,146.9*,131.8,90.8,99.2
Cc1ccc(NC2=CC(=O)C(=O)c3ccccc32)cc1,-22.4,-1.6,-0.1,105.0,x,x,x
C#CCn1cc(/C=N/Nc2nc3ccccc3[nH]2)c2ccccc21,-1.1,-16.9,-1.6,112.8,x,x,x
